Bioassay records: PubChem BioAssay, several laboratories
M1 agonist – M1 muscarinic receptor agonism; CHO-M1 cells, Fluo-4 calcium fluorescence, agonist mode; active compounds read high; 3% of 64,000 active; B-score at 10 µM;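 active = fluorescence rise, raw or as B-score row- and column-corrected plate score, outside the 99.7% band of its plate's samples, either direction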
D1 allo mod – allosterically modulates the human D1 dopamine receptor; AID 641; HEK293 D1, CRE-luciferase, dopamine EC30 potentiation; actives deviate in either direction; B-score at 10 µM; P21728; 5.9% of 58,000 active;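 active = luminescence count or its row- and column-corrected plate score outside the 99.7% band of the plate's sample wells, on either side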
SF-1 act – activators of human nuclear receptor SF-1. activation, % at 10 µM. AID 522. 1.9% of 65,000 active. CHO-K1 Gal4-SF-1 LBD luciferase reporter; % increase over DMSO SF-1-specific signal;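 active = activation above the mean activation of all tested compounds plus 3 SD, cut at about 50% in these data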
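material = CHO-K1 cells with Gal4–hSF-1 LBD chimera plus Gal4-driven luciferase | compound = 10 µM single point, 1% DMSO | incubation = 20 h compound exposure at 37 °C after 1 h cell settling | measured by = SteadyLite luciferase luminescence | evaluation = percent activation relative to DMSO median and mock-transfected background | control set = DMSO negative control and −SF1 background wells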
M1 antagonist – blocks the rat M1 muscarinic receptor response to acetylcholine; P08482; AID 628; CHO-M1 cells, Fluo-4 calcium, ACh EC80 antagonist mode; active compounds read low; 3.4% of 64,000 active; B-score at 10 µM;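 active = calcium fluorescence response, raw or row-and-column corrected B-score, differing from the plate sample mean either way at a set confidence level, mostly lower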
Target sequence (P08482 whole entry, looked up): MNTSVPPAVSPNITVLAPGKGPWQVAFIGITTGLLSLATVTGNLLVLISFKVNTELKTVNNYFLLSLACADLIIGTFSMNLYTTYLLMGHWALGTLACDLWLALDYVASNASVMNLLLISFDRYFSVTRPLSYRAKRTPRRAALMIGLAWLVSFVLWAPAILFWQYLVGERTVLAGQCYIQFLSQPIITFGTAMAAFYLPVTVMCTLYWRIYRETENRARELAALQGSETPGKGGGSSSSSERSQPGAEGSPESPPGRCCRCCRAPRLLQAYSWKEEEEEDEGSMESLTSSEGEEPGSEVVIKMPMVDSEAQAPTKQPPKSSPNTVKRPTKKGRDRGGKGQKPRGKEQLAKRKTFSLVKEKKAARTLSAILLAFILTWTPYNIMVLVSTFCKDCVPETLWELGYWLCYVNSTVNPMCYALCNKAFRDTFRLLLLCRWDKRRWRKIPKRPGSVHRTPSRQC
RORa activator – RORA (human) activation; P35398; CHO-K1 Gal4-RORA LBD luciferase reporter, luminescence; percent increase over mock-subtracted basal signal; activation, % at 10 µM; 1.5% of 65,000 active;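 active = activation above the mean of all tested compounds plus 3 SD, cut at about 49% in these data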
Htt clearance – mutant huntingtin protein clearance; HeLa Exon1htt(103Q)mCFP, aggregate imaging; zero = plate's median compound well; inhibition, % at 1.5 µM; 0.42% of 47,000 active;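 active = inhibition of aggregate fluorescence above about 70%, also judged a hit by eye on the cell image, limit read from the data, passing the limit was not always enough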;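 note: cells exposed to compound for three days before fixation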
D1 PAM confirm – D1 receptor (human) allosteric modulation, confirmed; shares compounds with D1 allo mod; HEK293 D1 CRE-luciferase, dopamine EC30 potentiation; active compounds read high; luminescence at 10 µM; 88% of 2,200 active;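 active = luminescence in either of two replicates above the same-plate mean plus 3 SD of the low-dose dopamine control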
D1 no dopamine – activates D1 CRE-luciferase signal without dopamine present; shares compounds with D1 allo mod; HEK293 D1 CRE-luciferase, luminescence, no dopamine; active compounds read high; luminescence at 10 µM; 0.8% of 1,900 active; AID 646; in the data active = luminescence above about 3900
Isoprot counter – alters isoproterenol CRE-luciferase response in HEK293 cells. calls only at 10 µM. HEK293 D1 CRE-luciferase, isoproterenol EC30 counter-screen. AID 647. 63% of 2,200 active. shares compounds with D1 allo mod;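 active = luminescence in either replicate above plate mean of wells with a partly effective reference agonist dose plus 3 SD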;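 note: isoproterenol raises cAMP through native beta-adrenoceptor Gs so signal bypasses D1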
Each line names hits and unclear results; the compound was inactive in the other large screens (follow-up assays come after a bar, where shown). Compounds with a hit are over-represented: about 11% of the library has one in this group of screens.

Nc1nc(C(=O)N2CCOCC2)nn1S(=O)(=O)c1ccc(Cl)cc1	none
Clc1ccccc1-c1nn2c(-c3ccccn3)nnc2s1	none (no result: D1 allo mod, Htt clearance)
COc1ccccc1-n1c(=O)[nH]c2c(C(N)=O)nc(CC(C)C)nc21	D1 allo mod 5.9 | D1 PAM confirm 9424 | D1 no dopamine inactive | Isoprot counter inactive
Cc1ccc(-n2c(=O)[nH]c3c(C(N)=O)nc(CC(C)C)nc32)cc1	D1 allo mod 7.8 (no result: Htt clearance) | D1 PAM confirm 20900 | D1 no dopamine inactive | Isoprot counter active
CCOc1ccc(-c2nnc(-c3cccnc3)o2)cc1OCC	D1 allo mod 8.1 | D1 PAM confirm 20776 | D1 no dopamine inactive | Isoprot counter active
Cc1cc(C)n(-c2nnc(C)n2/N=C/c2ccco2)n1	none (no result: Htt clearance)
COc1cccc(-n2c(SCC(N)=O)nc3c([nH]c4ccccc43)c2=O)c1	none (no result: D1 allo mod, Htt clearance)
CCOC(=O)c1c(-c2ccncc2)csc1N	D1 allo mod 6.8 (no result: Htt clearance) | D1 PAM confirm 14984 | D1 no dopamine inactive | Isoprot counter inactive
CCSc1nc2cc(C(=O)OC)ccc2c(=O)n1CC	D1 allo mod 10 (no result: Htt clearance) | D1 PAM confirm 13500 | D1 no dopamine inactive | Isoprot counter active
CCOC(=O)c1cc2c(=O)n3ccccc3nc2n(CCOC)c1=NC(=O)C(C)(C)C	none (no result: M1 agonist, M1 antagonist)
O=C1CC(c2ccc(F)cc2)Sc2ccccc2N1 (configuration not stated)	D1 allo mod 28 (no result: Htt clearance) | D1 PAM confirm 22156 | D1 no dopamine inactive | Isoprot counter active
c1ccc(-c2nc(NC3CC3)nc(-n3ccnc3)n2)cc1	D1 allo mod 11 | D1 PAM confirm 26636 | D1 no dopamine inactive | Isoprot counter active
Cc1ccc2c(CN3CCN(CCO)CC3)cc(=O)oc2c1	none
COc1ccc(-c2nnc3sc(-c4cccs4)nn23)cc1OC	D1 allo mod 4.95 | D1 PAM confirm 12160 | Isoprot counter active
CCOC(=O)Nc1ccc(S(=O)(=O)Nn2cnnc2)cc1	none (no result: D1 allo mod)
CCOC(=O)c1cc(-c2cccs2)nn1CCC#N	none (no result: D1 allo mod, Htt clearance)
CSc1nc(N2CCOCC2)c2ccccc2n1	D1 allo mod 9.4 | D1 PAM confirm 16028 | Isoprot counter active
Cc1cc(Oc2ccccc2)nc2ccc(O)cc12	none (no result: D1 allo mod, Htt clearance)
CCOC(=O)C1CCN(c2ncnc3c2oc2ccccc23)CC1	none
O=c1oc2ccc3ccccc3c2cc1-c1nnc(-c2ccccc2)o1	none
CCc1ccc2[nH]c(=O)c(CN(Cc3nnnn3C3CCCC3)C3CCCCC3)cc2c1	D1 allo mod 2.5 (no result: Htt clearance) | D1 PAM confirm 8428 | D1 no dopamine inactive | Isoprot counter inactive
CSc1oc(-c2ccco2)nc1S(=O)(=O)c1ccccc1	none (no result: D1 allo mod, Htt clearance)
COc1ccc(-n2nnc3c(SCC(=O)N4CCCc5ccccc54)ncnc32)cc1	none (no result: Htt clearance)
CN(Cc1ccccc1)c1nc2c(c(=O)[nH]c(=O)n2C)n1Cc1ccccc1	D1 allo mod 23.1 | D1 PAM confirm 19372 | D1 no dopamine inactive | Isoprot counter active
CN(Cc1ccccc1)c1nc2c(c(=O)[nH]c(=O)n2C)n1CCOc1ccccc1	D1 allo mod 6.8 | D1 PAM confirm 12188 | D1 no dopamine inactive | Isoprot counter active
Nc1nc2n(n1)C(c1cccc(Cl)c1)CC(c1ccc(F)cc1)N2 (configuration not stated)	D1 allo mod 13 (no result: SF-1 act, RORa activator) | D1 PAM confirm 13312 | Isoprot counter active
COc1ccccc1N=c1oc2cc(O)ccc2cc1C(=O)NCC1CCCO1 (configuration not stated)	none (no result: Htt clearance)
Cc1ccccc1OCCNC(=O)CNC(=O)c1ccccc1O	none
COc1cc(OC)c(Cl)cc1N	none (no result: D1 allo mod, Htt clearance)
COc1ccc(-n2c(Cc3cccn3C)nnc2SCC(=O)Nc2ccc(C(C)=O)cc2)cc1	none (no result: Htt clearance)
Cn1c(CNc2nc3ccccc3n2C)nc2ccccc21	none (no result: M1 agonist, M1 antagonist, Htt clearance)
Clc1ccccc1-c1nn2c(-c3ccncc3)nnc2s1	D1 allo mod 4.87 (no result: M1 agonist, M1 antagonist) | D1 PAM confirm 7940 | D1 no dopamine inactive | Isoprot counter inactive
COc1ccc(C2CC(c3ccc(Cl)cc3Cl)n3nc(N)nc3N2)cc1 (configuration not stated)	Htt clearance inconclusive
O=C(CSc1nc2c(c(C(F)(F)F)n1)CCc1ccccc1-2)NCc1ccccc1	none (no result: M1 agonist, D1 allo mod, SF-1 act, M1 antagonist, RORa activator)
CCOC(=O)c1[nH]c(COC(=O)C2CC(=O)N(Cc3ccccc3)C2)c(C(=O)OCC)c1C (configuration not stated)	D1 allo mod 2.92 | D1 PAM confirm inactive | D1 no dopamine inactive | Isoprot counter inactive
CN1C(=S)SC(C)(C)C1/[N+]([O-])=C/c1cccnc1 (configuration not stated)	D1 allo mod 7.51 (no result: Htt clearance) | D1 PAM confirm inactive | D1 no dopamine inactive | Isoprot counter inactive
COc1ccc(S(=O)(=O)N2Cc3ccccc3CC2C(=O)Nc2nccs2)cc1 (configuration not stated)	none (no result: M1 agonist, D1 allo mod, SF-1 act, M1 antagonist, RORa activator)
Cc1cccc(C)c1NC(=O)C(=O)NCc1ccccn1	none (no result: M1 agonist, D1 allo mod, SF-1 act, M1 antagonist, RORa activator)
COc1cc(C(=O)Nc2nnc(-c3sccc3C)s2)cc(OC)c1OC	none (no result: Htt clearance)
O=C(NCCNC(=O)C(c1ccccc1)c1ccccc1)c1ccco1	D1 allo mod 5.3 | D1 PAM confirm 6392 | Isoprot counter inactive
CCOC(=O)C1=C(N)OC2=C(C(=O)CCC2)C1c1ccccc1OCC (configuration not stated)	none (no result: Htt clearance)
COc1ccc(CN2CN=C(Nc3nc4ccccc4s3)NC2)cc1	none (no result: M1 agonist, D1 allo mod, SF-1 act, M1 antagonist, RORa activator)
CCc1nnc(NC(=O)CSc2nnc(-c3ccc(O)cc3)n2-c2ccccc2)s1	none (no result: D1 allo mod, Htt clearance)
CCS(=O)(=O)n1nc(-c2ccc(Cl)cc2)nc1N	D1 allo mod 5 (no result: Htt clearance) | D1 PAM confirm 8932 | D1 no dopamine inactive | Isoprot counter active
COC(=O)c1ccc(Cn2cnc3c(sc4nc(N5CCOCC5)c5c(c43)CCCC5)c2=O)o1	D1 allo mod 6.8 (no result: Htt clearance) | D1 PAM confirm 8596 | D1 no dopamine inactive | Isoprot counter active
COc1ccc(C2CC(c3ccc(Cl)cc3Cl)Nc3nc(N)nn32)cc1 (configuration not stated)	D1 allo mod 3.1 | D1 PAM confirm 6116 | D1 no dopamine inactive | Isoprot counter inactive
Cc1cccc(N2CCN(C(=O)C3CCCN(S(=O)(=O)c4c(C)noc4C)C3)CC2)c1C (configuration not stated)	none (no result: Htt clearance)
COc1ccc(-c2nnc(SCC(=O)Nc3ncc(C)s3)n2-c2ccccc2)cc1OC	D1 allo mod 3.6 (no result: Htt clearance) | D1 PAM confirm 11512 | D1 no dopamine inactive | Isoprot counter active
